Activity calls are given as the source filed them. The calls are words filed in the database; no cut-off is given here.
How the values were obtained:
L1210 [1] = experiment: Cytotoxicity against mouse L1210 cells after 48 hrs by Coulter counting method; format: functional, cell-based; conditions: L1210, 48 h
Summary of the method: (§1)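 (5–7.5) × 10⁴ tumour cells per well with test compound. Proliferation ran 48 h for L1210 and 72 h for CEM and HeLa, at 37 °C in humidified CO₂. Cells counted in a Coulter counter. IC50 taken as the concentration that inhibited cell proliferation by 50%.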

HeLa [2] = experiment: Cytotoxicity against human HeLa cells after 72 hrs by Coulter counting method; format: functional, cell-based; summary of the method: as §1
CCRF-CEM = experiment: Cytotoxicity against human CEM cells after 72 hrs by Coulter counting method; format: cell-based; summary of the method: as §1
REH [3] = experiment: Induction of apoptosis in human REH cells assessed as ROS production at 1 uM after 5 to 60 mins using H2DCFDA by flow cytometry (reference value: 0.11%); format: functional
L1210 [4] = experiment: Ratio of melphalan IC50 to compound IC50 for mouse L1210 cells after 48 to 72 hrs by Coulter counter cell counting
REH [5] = experiment: Cytotoxicity against human REH cells at 0.5 uM after 48 hrs using ethidium bromide staining by live-dead assay relative to 293T cells; format: functional
Summary of the method: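 REH and 293T cells seeded at 1 × 10^5/ml, exposed to 0.5 μM compound for 48 h; DMSO vehicle control. Harvested cells stained with ethidium bromide (5 μg/ml), which enters membrane-compromised dead cells, and dead fraction quantified by flow cytometry. REH cultured in RPMI1640, 293T in DMEM, both with 10% FBS, penicillin/streptomycin, 37 °C, 5% CO2.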

REH [6] = experiment: Induction of apoptosis in human REH cells assessed as necrotic cells at 1 uM after 48 hrs using propidium iodide/annexin-V by flow cytometry (reference value: 2.5 %); format: functional
Summary of the method: (§2)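 REH cells given 1 μM compound for 48 h alongside DMSO controls. Harvested, washed in PBS, resuspended in binding buffer (10 mM HEPES pH 7.4, 144 mM NaCl, 25 mM CaCl₂).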

REH [7] = experiment: Induction of apoptosis in human REH cells assessed as ROS production at 1 uM after 30 mins using H2DCFDA by flow cytometry (reference value: 0.11%); format: functional
HeLa [8] = experiment: Ratio of melphalan IC50 to compound IC50 for human HeLa cells after 48 to 72 hrs by Coulter counter cell counting
REH [9] = experiment: Cytotoxicity against human REH cells after 48 to 72 hrs; format: functional, cell-based
Summary of the method: (§3)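 REH and K562 cells at 0.5 × 10⁵ cells/ml, given 0–10 μM compound, with a DMSO vehicle control. Read at 48 and 72 h by trypan blue dye exclusion (cells precultured 24 h before dosing) and by MTT. Three independent experiments, MTT in duplicate.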

REH [10] = experiment: Induction of apoptosis in human REH cells assessed as ROS production at 1 uM after 15 mins using H2DCFDA by flow cytometry (reference value: 0.11%); format: functional
REH [11] = experiment: Induction of apoptosis in human REH cells assessed as loss of mitochodrial membrane potential at 0.5 to 1 uM after 48 hrs using JC-1 staining by flow cytometry; format: functional, cell-based
Summary of the method: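 REH cells exposed to 0.5 or 1 μM compound for 48 h, then incubated with 0.5 μM JC-1 for 20 min at 37 °C, washed and read by flow cytometry. Green-to-red fluorescence ratio reported. 2,4-DNP as positive control, DMSO-treated cells as controls. Two independent experiments.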

[12] = Ratio of melphalan IC50 to compound IC50 for human CEM cells after 48 to 72 hrs by Coulter counter cell counting; conditions: CCRF-CEM (CEM) cells
REH [13] = experiment: Induction of apoptosis in human REH cells assessed as early apoptotic cells at 1 uM after 48 hrs using propidium iodide/annexin-V by flow cytometry (reference value: 16.2 %); format: functional; summary of the method: as §2
REH [14] = experiment: Induction of apoptosis in human REH cells assessed as ROS production at 1 uM after 5 mins using H2DCFDA by flow cytometry (reference value: 0.11%); format: functional
REH [15] = experiment: Effect on cell cycle progression in human REH cells at 0.1 to 1 uM after 48 hrs using propidium iodide by flow cytometry; format: functional, cell-based
Summary of the method: (§4)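 REH cells (0.5 × 10⁵ cells/ml) precultured 24 h, then exposed to 0, 0.1, 0.5 or 1 μM compound for 48 h. Harvested, fixed in 70% chilled ethanol, stained with propidium iodide, analysed by flow cytometry, at least 10,000 cells per sample. Phase distribution from histograms, two independent experiments.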

REH [16] = experiment: Induction of apoptosis in human REH cells assessed as viable cells at 1 uM after 48 hrs using propidium iodide/annexin-V by flow cytometry (reference value: 72.6 %); format: functional; conditions: read-out: Activity; summary of the method: as §2
REH [17] = experiment: Induction of apoptosis in human REH cells assessed as DNA fragmentation at 0.5 uM after 48 hrs by agarose gel electrophoresis; format: functional, cell-based
Summary of the method: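 REH cells given 0, 0.1, 0.5, 1 and 5 μM for 48 h, DMSO vehicle control. Cells lysed in Triton X-100/proteinase K buffer at 55 °C for 5 h, then RNase (50 μg/ml) 1 h at 37 °C. DNA precipitated with sodium acetate/isopropanol and run on 2% agarose at 50 V for 3 h.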

REH [18] = experiment: Induction of apoptosis in human REH cells assessed as ROS production at 1 uM after 60 mins using H2DCFDA by flow cytometry (reference value: 0.11%); format: functional
K562 = experiment: Cytotoxicity against human K562 cells after 48 to 72 hrs; format: functional, cell-based; summary of the method: as §3
REH [19] = experiment: Induction of apoptosis in human REH cells assessed as late apoptotic cells at 1 uM after 48 hrs using propidium iodide/annexin-V by flow cytometry (reference value: 8.7 %); format: functional; summary of the method: as §2
REH [20] = experiment: Cell cycle arrest in human REH cells assessed as accumulation at sub-G1 phase at 0.1 to 1 uM after 48 hrs using propidium iodide by flow cytometry; format: functional, cell-based; summary of the method: as §4
REH [21] = experiment: Cell cycle arrest in human REH cells at 0.1 to 1 uM after 48 hrs using propidium iodide by flow cytometry; format: functional, cell-based; summary of the method: as §4

SMILES | IC50 (L1210 [1]) [µM] | IC50 (HeLa [2]) [µM] | IC50 (CCRF-CEM) [µM] | other results
Clc1ccc(Cc2nn3c(Br)c(-c4ccccc4)nc3s2)cc1 | > 250 | > 250 | > 250 | –
O=c1oc2ccccc2cc1-c1cn2nc(Cc3ccc(Cl)cc3)sc2n1 | > 10 | > 10 | > 10 | –
O=[N+]([O-])c1ccc(-c2cn3nc(Cc4ccc(Cl)cc4)sc3n2)cc1 | 214 | > 250 | > 250 | –
O=Cc1c(-c2ccccc2)nc2sc(Cc3ccc(Cl)cc3)nn12 | 20 | 45 | 22 | –
COc1ccc(-c2nc3sc(Cc4ccc(Cl)cc4)nn3c2C=O)cc1 | 5.3 | 6 | 3.8 | –
COc1ccc(-c2cn3nc(Cc4ccc(Cl)cc4)sc3n2)cc1 | 38 | > 250 | > 250 | –
c1ccc([C@H]2CN3CCSC3=N2)cc1 [LEVAMISOLE] | 206 | 250 | > 250 | –
O=Cc1c(-c2cc3ccccc3oc2=O)nc2sc(Cc3ccc(Cl)cc3)nn12 | 0.89 | 0.9 | 0.75 | Activity (REH [3]): 36.99%; Ratio IC50 (L1210 [4]): 3; fold change (FC) (REH [5]): 6; Activity (REH [6]): 9.1%; Activity (REH [7]): 0.13%; Ratio IC50 (HeLa [8]): 3; IC50 (REH [9]): 0.67 µM; Activity (REH [10]): 0.12%; Activity (REH [11]): Active; selectivity ratio [12]: 3; Activity (REH [13]): 21.5%; Activity (REH [14]): 0.16%; Activity (REH [15]): inactive; viability at 1 µM (REH [16]): 54.8%; Activity (REH [17]): Active; Activity (REH [18]): 0.16%; IC50 (K562): 0.9 µM; Activity (REH [19]): 14.6%; Activity (REH [20]): Active; Activity (REH [21]): inactive
O=Cc1c(-c2ccc(Cl)cc2)nc2sc(Cc3ccc(Cl)cc3)nn12 | 15 | 16 | 5.8 | –
O=Cc1c(-c2ccc(Br)cc2)nc2sc(Cc3ccc(Cl)cc3)nn12 | 4.6 | 4.2 | 4 | –
Clc1ccc(Cc2nn3c(Br)c(-c4ccc(Cl)cc4Cl)nc3s2)cc1 | 31 | 118 | 106 | –
N#CSc1c(-c2ccc(Br)cc2)nc2sc(Cc3ccc(Cl)cc3)nn12 | 81 | 22 | 61 | –
Clc1ccc(Cc2nn3cc(-c4ccc(Br)cc4)nc3s2)cc1 | > 250 | > 250 | > 250 | –
Clc1ccc(Cc2nn3cc(-c4ccc(Cl)cc4Cl)nc3s2)cc1 | 247 | 109 | > 250 | –
O=Cc1c(-c2ccc(F)cc2)nc2sc(Cc3ccc(Cl)cc3)nn12 | 20 | 20 | 17 | –
O=[N+]([O-])c1ccc(-c2nc3sc(Cc4ccc(Cl)cc4)nn3c2Br)cc1 | 94 | > 250 | 73 | –
Clc1ccc(Cc2nn3c(Br)c(-c4ccc(Br)cc4)nc3s2)cc1 | > 250 | 188 | 238 | –
COc1ccc(-c2nc3sc(Cc4ccc(Cl)cc4)nn3c2SC#N)cc1 | 16 | 9 | 10 | –
Cc1ccc(-c2nc3sc(Cc4ccc(Cl)cc4)nn3c2SC#N)cc1 | 32 | 22 | 22 | –

SMILES | IC50 (L1210 [1]) [µM] | IC50 (HeLa [2]) [µM] | IC50 (CCRF-CEM) [µM] | other results
N#CSc1c(-c2ccc(F)cc2)nc2sc(Cc3ccc(Cl)cc3)nn12 | 23 | 20 | 24 | –
Fc1ccc(-c2cn3nc(Cc4ccc(Cl)cc4)sc3n2)cc1 | > 250 | > 250 | > 250 | –
O=Cc1c(-c2ccc(Cl)cc2Cl)nc2sc(Cc3ccc(Cl)cc3)nn12 | 82 | 64 | 79 | –
Cc1ccc(-c2nc3sc(Cc4ccc(Cl)cc4)nn3c2Br)cc1 | > 250 | > 250 | > 250 | –
COc1ccc(-c2nc3sc(Cc4ccc(Cl)cc4)nn3c2Br)cc1 | 63 | 66 | 58 | –
Clc1ccc(Cc2nn3cc(-c4ccccc4)nc3s2)cc1 | > 250 | > 250 | > 250 | –
Cc1ccc(-c2nc3sc(Cc4ccc(Cl)cc4)nn3c2C=O)cc1 | 23 | 21 | 17 | –
Cc1ccc(-c2cn3nc(Cc4ccc(Cl)cc4)sc3n2)cc1 | > 250 | > 250 | > 250 | –
N[C@@H](Cc1ccc(N(CCCl)CCCl)cc1)C(=O)O [MELPHALAN] | – | – | 1.4 | –
N#CSc1c(-c2cc3ccccc3oc2=O)nc2sc(Cc3ccc(Cl)cc3)nn12 | 1.3 | 1 | 1.4 | IC50 (REH [9]): 6.2 µM; IC50 (K562): 3.1 µM
Clc1ccc(Cc2nn3c(Br)c(-c4ccc(Cl)cc4)nc3s2)cc1 | > 250 | > 250 | > 250 | –
O=Cc1c(-c2ccc([N+](=O)[O-])cc2)nc2sc(Cc3ccc(Cl)cc3)nn12 | 15 | 17 | 13 | –
Fc1ccc(-c2nc3sc(Cc4ccc(Cl)cc4)nn3c2Br)cc1 | > 250 | > 250 | > 250 | –
Clc1ccc(Cc2nn3cc(-c4ccc(Cl)cc4)nc3s2)cc1 | > 250 | 95 | > 250 | –
N#CSc1c(-c2ccc(Cl)cc2)nc2sc(Cc3ccc(Cl)cc3)nn12 | 49 | 20 | 30 | –
N#CSc1c(-c2ccc([N+](=O)[O-])cc2)nc2sc(Cc3ccc(Cl)cc3)nn12 | 50 | 16 | 20 | –
N#CSc1c(-c2ccccc2)nc2sc(Cc3ccc(Cl)cc3)nn12 | 24 | 12 | 14 | –
O=c1oc2ccccc2cc1-c1nc2sc(Cc3ccc(Cl)cc3)nn2c1Br | 5.2 | 4.5 | 3.7 | –
N#CSc1c(-c2ccc(Cl)cc2Cl)nc2sc(Cc3ccc(Cl)cc3)nn12 | 49 | 18 | 46 | –

— ChEMBL document CHEMBL3351601, “2-(4-Chlorobenzyl)-6-arylimidazo[2,1-b][1,3,4]thiadiazoles: synthesis, cytotoxic activity and mechanism of action” (Eur J Med Chem, 2014)
